# Rows were chosen to be rich in hits. Some 2.4% of all compounds tested hit in one or more screens of this group.
# PfM18AAP inh-1: PfM18AAP inhibitors, malaria aminopeptidase, primary screen, biochemical, QFRET, recombinant enzyme; actives 1.2% (n = 290,000); H-Glu-NHMec fluorogenic cleavage; AID 1822, 2009; M18 aspartyl aminopeptidase (Plasmodium falciparum 3D7); inhibition, % at 7.35 µM;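 active = inhibition above the campaign mean inhibition over all tested compounds plus 3 SD, cut at about 28% in these data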
# PfG6PD inh: PfG6PD enzyme inhibitors, primary screen, biochemical, fluorescence intensity, uHTS. actives 0.78% (n = 350,000). AID 504690, 2011. inhibition, % at 20 µM. glucose-6-phosphate dehydrogenase-6-phosphogluconolactonase (Plasmodium falciparum 3D7). PfGluPho enzyme, NADPH resazurin-diaphorase fluorescence;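 active = inhibition reaching at least a set limit at 20 µM in the primary screen, cut at about 59% in these data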
# APOBEC3A inh: APOBEC3A ssDNA deaminase inhibitors, primary screen, selectivity assay for APOBEC3G inhibitor project, biochemical, FAM/TAMRA oligo cleavage fluorescence; recombinant A3A, FAM/TAMRA ssDNA deamination fluorescence; actives 0.41% (n = 330,000); inhibition, % at 20 µM; AID 493011, 2011; DNA dC->dU-editing enzyme APOBEC-3A (Homo sapiens), P31941;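 active = at least 40% inhibition at 20 µM here, with at most 30% in a related deaminase screen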
# Target sequence (P31941 whole entry, looked up): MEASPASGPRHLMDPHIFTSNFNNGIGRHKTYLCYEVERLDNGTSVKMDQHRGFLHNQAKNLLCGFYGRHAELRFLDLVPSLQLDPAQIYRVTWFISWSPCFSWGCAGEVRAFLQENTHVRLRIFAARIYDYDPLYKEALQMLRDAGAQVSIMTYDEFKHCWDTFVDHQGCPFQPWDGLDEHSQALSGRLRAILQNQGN
# HKDC1 inh: HKDC1 hexokinase inhibitors, primary screen, biochemical, fluorescence, uHTS | Q2TB90 | recombinant HKDC1, G6PDH/diaphorase resazurin coupled fluorescence | inhibition, % at 20 µM | actives 0.16% (n = 340,000) | AID 493160, 2011;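 active = inhibition above about 35% when tested at 20 µM, limit read from the data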
#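 Assay system: in-house recombinant HK5 (HKDC1) enzyme. Input: HKDC1 at 5 µg/mL. Medium: Tris pH 8.0 buffer with MgCl2, Tween-20, BSA, BME. Dosing: single 20 µM dose. Schedule: 90 min reaction incubation at room temperature, dark. Signal: resazurin-to-resorufin fluorescence via G6PDH and diaphorase coupling, 525/613 nm. Controls: DMSO-enzyme wells negative, buffer-substituted wells positive.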
# A3G deaminase: APOBEC3G DNA deaminase inhibitors, primary screen, biochemical, fluorescence, single-stranded DNA substrate, uHTS. inhibition, % at 20 µM. AID 493012, 2011. recombinant A3G, ssDNA deamination FAM/TAMRA fluorescence. actives 0.28% (n = 330,000);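 active = inhibition of at least 40% at 20 µM, with no more than 30% in the related APOBEC3A deaminase screen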
# SUMO HTRF inh: inhibitors of in vitro SUMOylation cascade, primary screen, biochemical, HTRF, uHTS. SUMO-conjugating enzyme UBC9 (Homo sapiens), P63279. HTRF SUMOylation assay, SAE1/SAE2 + UBC9. inhibition, % at 35 µM. actives 0.36% (n = 290,000). AID 2006, 2009; in the data active = inhibition above about 50%, passing the limit was not always enough
# Target sequence (P63279 whole entry, looked up): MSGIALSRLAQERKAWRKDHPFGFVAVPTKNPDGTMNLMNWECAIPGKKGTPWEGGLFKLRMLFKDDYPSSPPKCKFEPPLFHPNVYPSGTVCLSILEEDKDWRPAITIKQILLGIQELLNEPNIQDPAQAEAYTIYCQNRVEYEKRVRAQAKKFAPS
# PfM18AAP inh-2: PfM18AAP inhibitors, malaria aminopeptidase, confirmation, biochemical, QFRET, recombinant enzyme, triplicate. shares compounds with PfM18AAP inh-1. H-Glu-NHMec fluorogenic cleavage. inhibition, % at 7.35 µM. actives 28% (n = 2,400);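 active = mean inhibition over replicate wells above the hit cutoff set for the earlier primary screen, cut at about 29% in these data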
# CTSL1 counter: cathepsin L1 inhibitors, retest, confirmation, counter-screen for PFM18AAP inhibitor project, biochemical, QFRET, triplicate. shares compounds with PfM18AAP inh-1. purified cathepsin L1, Z-Leu-Arg-MCA fluorescence. inhibition, % at 5.96 µM. 2,400 tested, under 10 active;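 active = average inhibition across replicates above the hit cutoff set in the earlier primary screen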
# Target sequence (P07711 whole entry, looked up): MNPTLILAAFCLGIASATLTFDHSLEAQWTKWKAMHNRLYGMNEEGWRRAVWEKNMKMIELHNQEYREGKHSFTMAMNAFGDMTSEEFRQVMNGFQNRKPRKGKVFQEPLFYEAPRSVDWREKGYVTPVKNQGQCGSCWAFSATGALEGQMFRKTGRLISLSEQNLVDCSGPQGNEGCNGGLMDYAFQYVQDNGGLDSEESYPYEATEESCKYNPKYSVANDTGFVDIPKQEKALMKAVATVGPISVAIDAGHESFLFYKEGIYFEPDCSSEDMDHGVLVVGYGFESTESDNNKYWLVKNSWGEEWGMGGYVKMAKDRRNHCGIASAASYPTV
# A3G conf: APOBEC3G deaminase inhibitor retest, confirmation, biochemical, fluorescence, single-stranded DNA substrate, single concentration. inhibition, % at 20 µM. actives 72% (n = 890). AID 493152, 2011. recombinant A3G ssDNA deaminase, UDG/FAM-TAMRA fluorescence. shares compounds with A3G deaminase;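 active = inhibition reaching a set limit in any replicate at 20 µM, the limit being 80% of the first screen's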
# UDG ctr A3G: E. coli UDG inhibitors, confirmation, counter-screen for APOBEC3G inhibitor project, biochemical, single concentration, fluorescence, FAM/TAMRA oligo; shares compounds with A3G deaminase; inhibition, % at 20 µM; UDG counterscreen; 710 tested, under 10 active;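 active = compounds giving 40% or more inhibition at 20 µM in any one of the three replicates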;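 also: inhibitors lower the FAM signal released by uracil excision and alkaline cleavage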
# PfG6PD confirm: PfG6PD inhibitors, hit retest, confirmation, biochemical, fluorescence intensity, single concentration; AID 504753, 2011; shares compounds with PfG6PD inh; actives 34% (n = 2,400); recombinant PfGluPho, NADPH-diaphorase-resazurin fluorescence; inhibition, % at 20 µM;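 active = inhibition of at least 50% at 20 µM in any single replicate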
# Diaphorase 10uM: diaphorase inhibitors and chemical oxidizers, confirmation, counter-screen for P. falciparum G6PD inhibitor project, biochemical, fluorescence intensity, 10 µM NADPH. shares compounds with PfG6PD inh. diaphorase-coupled resazurin reduction, NADPH 10 uM. inhibition, % at 20 µM. actives 39% (n = 820);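 active = average inhibition reaching 50% or more with the compound at 20 µM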;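 also: resorufin red fluorescence formed as diaphorase reduces resazurin using NADPH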
# Diaph ctr 30uM: diaphorase inhibitors and chemical oxidizers, confirmation, counter-screen for P. falciparum G6PD inhibitor project, biochemical, fluorescence intensity, 30 µM NADPH | shares compounds with PfG6PD inh | inhibition, % at 20 µM | actives 29% (n = 820) | Diaphorase/resazurin coupled assay, resorufin fluorescence;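 active = inhibition averaging 50% or more, tested at 20 µM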
# A number is an active result; 0 = inactive; - = not tested or not shown.
SMILES,PfM18AAP inh-1,PfG6PD inh,APOBEC3A inh,HKDC1 inh,A3G deaminase,SUMO HTRF inh,PfM18AAP inh-2,CTSL1 counter,PfG6PD confirm,others
COc1ccc(/C=N/Nc2ccc([N+](=O)[O-])cc2)cc1O,48,81,0,0,0,0,0,0,0,
COc1cc(C2NC(=O)NC(C)=C2C(=O)OC2CCC(C)CC2)ccc1O (stereo not given),0,0,0,0,0,0,-,-,-,
CCOC(=O)c1c(C)n(-c2ccc(C)cc2)c2c(C(C(C)=O)C(=O)O)c(Br)c(O)c(O)c12 (stereo not given),65,105,0,0,0,0,37,0,101,Diaphorase 10uM=0;Diaph ctr 30uM=0
O=C(O)c1ccc(N2CCN(Cc3ccc4c(c3)OCO4)CC2)c([N+](=O)[O-])c1,0,0,0,0,0,0,-,-,-,
Cc1cc(C=C2C(=O)CCCC2=O)c(C)n1-c1ccccc1,0,0,0,0,0,0,-,-,-,
CNC(=S)N/N=C(\C)c1ccc(N2CCOCC2)cc1,0,0,-,0,-,0,-,-,-,
Cc1ccc(S(=O)(=O)n2cc(-c3ccccc3)c3ccccc32)cc1,-,0,0,0,0,-,-,-,-,
Cc1c(/C=N/NC(N)=O)c2ccccn2c1C(=O)c1ccc(F)cc1,0,0,0,0,0,0,-,-,-,
CN1CCN(C(=S)c2ccc(Br)cc2)CC1,47,59,0,0,0,0,0,0,61,Diaphorase 10uM=0;Diaph ctr 30uM=0
O=C(NCCc1ccccc1)C1CCN(S(=O)(=O)N2CCCCC2)CC1,0,0,0,0,0,0,-,-,-,
Cc1ccc(N2CC(C(=O)OCC(=O)c3ccc([N+](=O)[O-])cc3)CC2=O)cc1 (stereo not given),38,60,0,0,0,0,0,0,57,Diaphorase 10uM=0;Diaph ctr 30uM=0
COc1cc([N+](=O)[O-])ccc1-c1ccc(/C=N/NC(=O)OC(C)(C)C)o1,0,0,0,0,0,0,-,-,-,
Cc1ccc(-c2csc3n[nH]c(=S)n23)cc1,63,63,0,0,60,0,52,0,0,A3G conf=82;UDG ctr A3G=0
C(=N\Nc1ncnc2sc3c(c12)CCC3)/c1cccs1,0,-,0,-,0,0,-,-,-,
Cn1c(=O)[nH]c(=O)c2c1nc(SCCN1CCCCC1)n2CCCc1ccccc1,55,77,0,0,0,0,0,0,63,Diaphorase 10uM=0;Diaph ctr 30uM=0
O=C1CCN(CCc2ccccc2)CCN1[C@H](CSc1ccc(Br)cc1)Cc1ccccc1,-,0,0,0,0,0,-,-,-,
COc1cc(OC)c(C2CC(=O)N3CN(c4ccccc4)CSC3=C2C#N)cc1OC (stereo not given),39,81,0,0,0,0,0,0,58,Diaphorase 10uM=0;Diaph ctr 30uM=0
S=C(S)N1CCCC1,-,0,0,0,0,-,-,-,-,
CCN(C(=O)CN1CCN(c2ccc(O)cc2)CC1)c1c(N)n(Cc2ccccc2)c(=O)[nH]c1=O,35,73,0,0,0,0,0,0,0,
Nc1c(C(=O)N/N=C/c2cccnc2)oc2nc(-c3ccccc3)cc(-c3ccco3)c12,0,0,0,0,0,0,-,-,-,
O=C(CCc1ccc(O)c(O)c1)N/N=C/c1cc2c(cc1[N+](=O)[O-])OCO2,76,68,0,0,0,0,51,0,65,Diaphorase 10uM=0;Diaph ctr 30uM=0
C[C@H](NC(=O)c1cc2c(cn1)[nH]c1ccccc12)C(=O)O,51,98,0,0,0,0,0,0,62,Diaphorase 10uM=0;Diaph ctr 30uM=0
Nc1c(C(=O)Nc2ccc(F)cc2)sc(=S)n1-c1ccccc1F,48,99,0,0,0,0,0,0,56,Diaphorase 10uM=0;Diaph ctr 30uM=0
CCOc1ccc(CCNC(=O)CN(C)S(=O)(=O)c2ccc3c(c2)CCC(=O)N3)cc1OCC,0,0,0,0,0,0,-,-,-,
CCOC(=O)C1CCCN(C(=O)Cn2sc3nc(C)cc(C)c3c2=O)C1 (stereo not given),59,68,0,0,50,0,0,0,52,A3G conf=78;UDG ctr A3G=0;Diaphorase 10uM=0;Diaph ctr 30uM=0
O=S(=O)(Nc1ccc(Cl)cc1)c1ccc(N2CCOCC2)c(NC(=S)NCCN2CCOCC2)c1,45,69,0,0,0,0,0,0,63,Diaphorase 10uM=0;Diaph ctr 30uM=0
Cc1ccc(S(=O)(=O)N2CCOCC2)cc1NC(=O)CN1CCN(c2ccc(O)cc2)CC1,34,65,0,0,0,0,0,0,0,
CCCNC(=O)Cn1sc2nc(C)cc(C)c2c1=O,58,81,0,0,60,0,30,0,68,A3G conf=77;UDG ctr A3G=0;Diaphorase 10uM=0;Diaph ctr 30uM=0
CCc1ccccc1NC(=O)CSc1nnc(CNC(=O)c2ccco2)n1C,0,0,0,0,0,0,-,-,-,
O=C1N=C(N2CCCCC2)S/C1=C/C1=Cc2ccccc2OC1,0,0,0,0,0,0,-,-,-,

# Assay outcomes deposited in PubChem BioAssay by several laboratories.
